Experimental data published in ChEMBL document CHEMBL1158769, “Macrophage activating effects of new alkamides from the roots of Echinacea species” (J Nat Prod, 2005).
Values after ≈ are worked out from the molar mass of the structure shown.

How the values were obtained:
RAW264.7 = assay: Inhibition of LPS-stimulated NO production in mouse RAW264.7 cells; type: functional; settings: read-out: ID50 (the source's name)
How it was run: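 In some runs the compound medium was removed and the cells washed before LPS. Supernatant nitrite measured by Griess reagent at A550. Relative NO = (Exp-OD − Control-OD)/(LPS-OD − Control-OD) × 100%.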

[1] = Toxicity in mouse RAW264.7 cells by MTT assay; type: cell-based; settings: read-out: TD50 (the source's name)
How it was run: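 RAW 264.7 cells exposed to a range of alkamide concentrations for 24 h, or for 4 h followed by 24 h in fresh medium. Cells washed, labeled with MTT for 4 h, lysed in DMSO, formazan read at A540. Viability = Exp-OD/Control-OD × 100%, with control at the same cell number.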

Question: With C/C=C\C=C/CC/C=C/C=C/C(=O)NCC(C)C as the molecule, how does the IC50 (RAW264.7) read?
Answer: Its IC50 is 6 µg/mL (≈ 24.3 µM).

Question: And the CC50 [1]?
Answer: Its CC50 is 50 µg/mL (≈ 202 µM).

Question: For CCCCCCC/C=C/C=C/C(=O)NCC(C)C, which IC50 (RAW264.7) is on record?
Answer: Its IC50 is 6 µg/mL (≈ 23.9 µM).

Question: What about the CC50 [1] of the same molecule?
Answer: Its CC50 is 12.5 µg/mL (≈ 49.7 µM).

Question: What does the source list for C/C=C/C=C\CC/C=C/C=C/C(=O)NCC(C)C?
Answer: IC50 (RAW264.7): 6 µg/mL (≈ 24.3 µM); CC50 [1]: 50 µg/mL (≈ 202 µM)
